From ChEMBL document CHEMBL4152384, “Pyrtriazoles, a Novel Class of Store-Operated Calcium Entry Modulators: Discovery, Biological Profiling, and in Vivo Proof-of-Concept Efficacy in Acute Pancreatitis” (J Med Chem, 2018)
pIC50: −log10 of the molar value. Active and inactive are the calls of the source. The calls are words filed in the database; no cut-off is given here.

Key:
Jurkat [1] = test: (§1) Induction of store-operated calcium entry in human Jurkat cells assessed as induction of store-operated calcium entry by measuring residual activity at 10 uM preincubated for 30 mins followed by tBhQ-mediated Ca2+ depletion and Ca2+ re-addition to extracellular solution measured for 600 secs by Fluo-4 AM-based fluorometric assay relative to control; assay type: cell-based
[2] = target: T1, Stromal interaction molecule 1 & 2/Calcium release-activated calcium channel protein 1 (Mus musculus) (UniProt Q8BWG9+P70302+P83093); test: (§2) Modulation of STIM1/STIM2/Orai1 in mouse BV2 cells assessed as induction of store-operated calcium entry by measuring residual activity at 10 uM preincubated for 30 mins followed by tBhQ-mediated Ca2+ depletion and Ca2+ re-addition to extracellular solution measured for 600 secs by Fluo-4 AM-based fluorometric assay relative to control; assay type: cell-based
[3] = target: T2, Short transient receptor potential channel 1 & 3/Stromal interaction molecule 1/Calcium release-activated calcium channel protein 1 (Homo sapiens) (UniProt Q96D31+Q13507+Q13586+P48995); test: as §2, with “TRPC1/TRPC3/STIM1/Orai1” for “STIM1/STIM2/Orai1”, “HEK” for “mouse BV2”; assay type: cell-based
[4] = target: Transient receptor potential cation channel subfamily V member 1 (Homo sapiens) (UniProt Q8NER1); test: Antagonist activity at TRPV1 (unknown origin) expressed in HEK cells assessed as inhibition of capsaicin-induced calcium increase at 10 uM by fura-2-based assay; assay type: cell-based
In short: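 TRPV1-overexpressing Hek cells; calcium rise evoked by capsaicin (100 nM), test compounds at 10 μM; peak amplitude read out; mean ± SEM of 600 cells from 30 plates on four separate experimental days.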

[5] = target: Transient receptor potential cation channel subfamily M member 8 (Homo sapiens) (UniProt Q7Z2W7); test: Antagonist activity at TRPM8 (unknown origin) expressed in HEK cells assessed as inhibition of menthol -mediated calcium increase at 10 uM by fura-2-based assay; assay type: cell-based
In short: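 TRPM8-overexpressing Hek cells; calcium rise evoked by menthol (100 μM), test compounds at 10 μM; peak amplitude read out; mean ± SEM of 600 cells from 30 plates on four separate experimental days.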

[6] = Cytotoxicity against HEK cells assessed as cell viability at 10 uM by MTT assay relative to control; assay type: cell-based; details: human, read-out: Activity
In short: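 Hek cells treated 24 h with compound at 10 μM; viability determined by MTT assay.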

[7] = target: Short transient receptor potential channel 1 & 3/Stromal interaction molecule 1/Calcium release-activated calcium channel protein 1 (Homo sapiens, UniProt P48995+Q13507+Q13586+Q96D31); test: as §2, with “TRPC1/TRPC3/STIM1/Orai1” for “STIM1/STIM2/Orai1”, “HEK” for “mouse BV2”, “activity” for “activity at 10 uM”; assay type: cell-based
[8] = Metabolic stability in CD1 mouse plasma assessed as residual compound level at 50 uM after 30 mins by LC-UV analysis; assay type: ADME, cell-free; details: read-out: Stability
In short: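 Compounds incubated in mouse plasma for 30 min; percentage of residual substrate determined.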

[9] = Drug metabolism in CD1 mouse liver microsomes assessed as 1-(4-(4-(3-Carboxyphenyl)-1H-1,2,3-triazol-1-yl)phenyl)-5-(trifluoromethyl)-1H-pyrazole-4-carboxylic Acid metabolite formation at 50 uM after 60 mins by mass spectroscopic analysis; assay type: ADME, microsome
[10] = Drug metabolism in CD1 mouse liver microsomes assessed as ester group hydrolysis at 50 uM after 60 mins in absence of NADPH/UDPGA; assay type: ADME, microsome; details: 1 h
[11] = test system: voltage-gated calcium channel (Mus musculus); test: Antagonist activity at voltage-gated calcium channels in C57/BL6 mouse cerebellar granule cells assessed as inhibition of KCl-induced voltage dependent calcium entry at 10 uM by fura-2-based assay
[12] = test system: voltage-gated calcium channel (Mus musculus); test: as above; remark: listed apart in the source
[13] = Metabolic stability in CD1 mouse liver S9 fraction assessed as residual compound level at 50 uM after 1 hr; assay type: ADME, subcellular; details: read-out: Stability
In short: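 Hydrolytic stability measured in mouse liver S9 fraction; residual substrate quantified after 1 h incubation.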

[14] = Drug metabolism in CD1 mouse liver microsomes assessed as ester group hydrolysis at 50 uM after 60 mins in presence of NADPH/UDPGA; assay type: ADME, microsome; details: 1 h
[15] = target: T1, Stromal interaction molecule 1 & 2/Calcium release-activated calcium channel protein 1 (Mus musculus); test: as §2, with “100” for “10”; assay type: cell-based
[16] = as §1, with “activity” for “activity at 10 uM”; assay type: cell-based
[17] = target: T2, Short transient receptor potential channel 1 & 3/Stromal interaction molecule 1/Calcium release-activated calcium channel protein 1 (Homo sapiens); test: as §2, with “TRPC1/TRPC3/STIM1/Orai1” for “STIM1/STIM2/Orai1”, “HEK” for “mouse BV2”, “100” for “10”; assay type: cell-based
Jurkat [18] = test: as §1, with “100” for “10”; assay type: cell-based
Jurkat [19] = test: as §1, with “increase in slope” for “residual activity”, “3 to 100” for “10”; assay type: cell-based
Jurkat [20] = test: as §1, with “increase in peak amplitude” for “residual activity”, “3 to 100” for “10”; assay type: cell-based
Jurkat [21] = test: as §1, with “increase in AUC of calcium entry” for “residual activity”, “3 to 100” for “10”; assay type: cell-based
[22] = target: T1, Stromal interaction molecule 1 & 2/Calcium release-activated calcium channel protein 1 (Mus musculus); test: as §2, with “increase in peak amplitude” for “residual activity”, “3 to 100” for “10”; assay type: cell-based
[23] = target: T3, ORAI1/STIM1 (Homo sapiens) (UniProt Q96D31+Q13586); test: Modulation of Orai1/STIM1 (unknown origin) expressed in HEK cells assessed as potentiation of store-operated calcium currents in presence of 20 mM BAPTA and 150 nM Ca2+ containing internal solution by patch clamp assay relative to control; assay type: cell-based
[24] = target: T1, Stromal interaction molecule 1 & 2/Calcium release-activated calcium channel protein 1 (Mus musculus); test: as §2, with “entry” for “entry by measuring residual activity”, “800” for “600”; assay type: cell-based
In short: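 Microplate Fluo-4 assay in mouse microglial BV-2 cells. Stores emptied with tBhQ (50 μM) in presence of compound (10 μM); extracellular Ca2+ re-added after 600 s and intracellular Ca2+ read fluorimetrically; SOCE expressed versus control.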

Homo sapiens = organism: Homo sapiens; test: Modulation of Orai1/STIM1 (unknown origin) expressed in HEK cells assessed as potentiation of store-operated calcium currents by measuring reduction in time constant of channel activation in presence of 20 mM BAPTA and 150 nM Ca2+ containing internal solution by patch clamp assay relative to control; assay type: cell-based
[25] = target: T2, Short transient receptor potential channel 1 & 3/Stromal interaction molecule 1/Calcium release-activated calcium channel protein 1 (Homo sapiens); test: as §2, with “TRPC1/TRPC3/STIM1/Orai1” for “STIM1/STIM2/Orai1”, “HEK” for “mouse BV2”, “entry” for “entry by measuring residual activity”, “800” for “600”; assay type: cell-based
Jurkat [26] = test: as §1, with “entry” for “entry by measuring residual activity”, “800” for “600”; assay type: cell-based
[27] = target: T1, Stromal interaction molecule 1 & 2/Calcium release-activated calcium channel protein 1 (Mus musculus); test: as §2, with “increase in slope” for “residual activity”, “3 to 100” for “10”; assay type: cell-based
[28] = target: T1, Stromal interaction molecule 1 & 2/Calcium release-activated calcium channel protein 1 (Mus musculus); test: as §2, with “increase in AUC of calcium entry” for “residual activity”, “3 to 100” for “10”; assay type: cell-based
[29] = target: T2, Short transient receptor potential channel 1 & 3/Stromal interaction molecule 1/Calcium release-activated calcium channel protein 1 (Homo sapiens); test: as §2, with “TRPC1/TRPC3/STIM1/Orai1” for “STIM1/STIM2/Orai1”, “HEK” for “mouse BV2”, “increase in slope” for “residual activity”, “3 to 100” for “10”; assay type: cell-based
[30] = target: T2, Short transient receptor potential channel 1 & 3/Stromal interaction molecule 1/Calcium release-activated calcium channel protein 1 (Homo sapiens); test: as §2, with “TRPC1/TRPC3/STIM1/Orai1” for “STIM1/STIM2/Orai1”, “HEK” for “mouse BV2”, “increase in AUC of calcium entry” for “residual activity”, “3 to 100” for “10”; assay type: cell-based
[31] = target: T3, ORAI1/STIM1 (Homo sapiens); test: Modulation of Orai1/STIM1 (unknown origin) expressed in HEK cells assessed as potentiation of store-operated calcium currents in presence of 20 mM BAPTA by patch clamp assay relative to control; assay type: cell-based
In short: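 Whole-cell ISOC recorded in Hek cells stably overexpressing Orai1 and transiently expressing STIM1; internal solution strongly buffered with 20 mM BAPTA; compound at 10 μM versus untreated control.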

[32] = target: T2, Short transient receptor potential channel 1 & 3/Stromal interaction molecule 1/Calcium release-activated calcium channel protein 1 (Homo sapiens); test: as §2, with “TRPC1/TRPC3/STIM1/Orai1” for “STIM1/STIM2/Orai1”, “HEK” for “mouse BV2”, “increase in peak amplitude” for “residual activity”, “3 to 100” for “10”; assay type: cell-based

T2 sequence (P48995 whole entry partner): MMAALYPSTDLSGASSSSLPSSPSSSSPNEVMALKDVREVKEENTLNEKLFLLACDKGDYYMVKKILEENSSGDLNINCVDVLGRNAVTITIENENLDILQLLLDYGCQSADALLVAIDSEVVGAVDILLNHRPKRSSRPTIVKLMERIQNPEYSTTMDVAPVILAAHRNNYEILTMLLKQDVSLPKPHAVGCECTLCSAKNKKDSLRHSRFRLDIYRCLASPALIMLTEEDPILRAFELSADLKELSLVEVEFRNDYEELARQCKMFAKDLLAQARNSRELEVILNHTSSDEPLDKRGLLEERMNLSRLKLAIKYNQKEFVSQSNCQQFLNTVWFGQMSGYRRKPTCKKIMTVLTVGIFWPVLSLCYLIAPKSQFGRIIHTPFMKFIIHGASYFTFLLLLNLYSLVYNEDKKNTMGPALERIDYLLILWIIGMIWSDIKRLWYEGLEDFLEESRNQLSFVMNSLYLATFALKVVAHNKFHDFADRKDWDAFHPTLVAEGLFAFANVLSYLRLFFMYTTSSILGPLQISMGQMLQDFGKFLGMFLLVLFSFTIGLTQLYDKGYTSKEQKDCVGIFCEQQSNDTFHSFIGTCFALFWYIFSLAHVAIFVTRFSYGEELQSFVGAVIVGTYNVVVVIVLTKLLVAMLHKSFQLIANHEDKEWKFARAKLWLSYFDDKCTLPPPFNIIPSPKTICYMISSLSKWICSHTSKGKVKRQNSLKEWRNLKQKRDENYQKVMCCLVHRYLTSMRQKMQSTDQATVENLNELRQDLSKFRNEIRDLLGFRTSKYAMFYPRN
T2 sequence (Q13507 whole entry partner): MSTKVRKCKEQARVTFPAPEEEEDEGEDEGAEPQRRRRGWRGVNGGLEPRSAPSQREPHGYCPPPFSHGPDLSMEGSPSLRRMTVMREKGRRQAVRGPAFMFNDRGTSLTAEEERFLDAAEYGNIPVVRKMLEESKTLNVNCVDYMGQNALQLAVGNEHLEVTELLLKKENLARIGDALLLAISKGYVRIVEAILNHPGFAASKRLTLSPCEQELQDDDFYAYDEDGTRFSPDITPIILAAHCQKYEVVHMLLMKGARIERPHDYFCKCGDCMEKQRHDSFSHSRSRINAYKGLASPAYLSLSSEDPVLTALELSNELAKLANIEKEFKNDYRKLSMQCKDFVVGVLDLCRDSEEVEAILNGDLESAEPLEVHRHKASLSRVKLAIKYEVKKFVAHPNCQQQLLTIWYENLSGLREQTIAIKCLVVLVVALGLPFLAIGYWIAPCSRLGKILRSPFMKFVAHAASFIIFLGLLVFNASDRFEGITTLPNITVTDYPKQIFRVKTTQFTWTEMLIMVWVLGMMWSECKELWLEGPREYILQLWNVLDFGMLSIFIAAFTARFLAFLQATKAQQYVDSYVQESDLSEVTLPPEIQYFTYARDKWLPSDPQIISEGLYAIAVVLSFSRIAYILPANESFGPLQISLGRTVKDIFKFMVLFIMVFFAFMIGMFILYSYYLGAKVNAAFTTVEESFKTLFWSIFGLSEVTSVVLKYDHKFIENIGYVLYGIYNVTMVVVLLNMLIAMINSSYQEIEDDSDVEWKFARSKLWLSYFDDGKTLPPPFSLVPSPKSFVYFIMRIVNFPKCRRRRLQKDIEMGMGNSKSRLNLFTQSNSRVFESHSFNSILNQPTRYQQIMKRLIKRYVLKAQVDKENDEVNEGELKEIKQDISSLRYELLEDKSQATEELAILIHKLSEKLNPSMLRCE
T2 sequence (Q13586 23-685 partner limits assumed): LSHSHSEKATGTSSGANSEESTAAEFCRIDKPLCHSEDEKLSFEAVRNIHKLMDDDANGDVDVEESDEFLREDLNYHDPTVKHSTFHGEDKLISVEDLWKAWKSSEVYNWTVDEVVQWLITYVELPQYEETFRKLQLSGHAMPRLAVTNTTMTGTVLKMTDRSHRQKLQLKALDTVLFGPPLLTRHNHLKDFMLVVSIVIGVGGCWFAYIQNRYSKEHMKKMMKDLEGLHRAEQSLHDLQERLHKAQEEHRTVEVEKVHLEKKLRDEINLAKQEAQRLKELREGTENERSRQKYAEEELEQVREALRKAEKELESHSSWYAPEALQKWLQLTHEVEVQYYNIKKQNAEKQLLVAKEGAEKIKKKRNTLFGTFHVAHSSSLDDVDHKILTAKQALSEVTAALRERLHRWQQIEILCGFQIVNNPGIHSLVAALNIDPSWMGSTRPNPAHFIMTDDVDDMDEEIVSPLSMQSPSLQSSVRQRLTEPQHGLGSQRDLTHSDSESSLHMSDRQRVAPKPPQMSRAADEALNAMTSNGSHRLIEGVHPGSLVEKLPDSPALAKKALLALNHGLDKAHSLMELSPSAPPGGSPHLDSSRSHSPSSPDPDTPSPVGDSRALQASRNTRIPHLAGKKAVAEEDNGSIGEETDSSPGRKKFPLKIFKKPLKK
T2 sequence (Q96D31 whole entry): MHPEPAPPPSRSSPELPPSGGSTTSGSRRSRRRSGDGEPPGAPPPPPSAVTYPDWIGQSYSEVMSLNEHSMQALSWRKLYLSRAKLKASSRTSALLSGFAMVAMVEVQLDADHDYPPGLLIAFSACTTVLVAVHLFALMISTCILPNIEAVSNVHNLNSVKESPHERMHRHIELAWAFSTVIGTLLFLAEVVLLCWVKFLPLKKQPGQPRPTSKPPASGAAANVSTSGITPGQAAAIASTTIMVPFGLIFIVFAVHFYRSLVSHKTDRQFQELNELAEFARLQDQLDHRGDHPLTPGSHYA
Transient receptor potential cation channel subfamily V member 1 (Homo sapiens), sequence (Q8NER1 whole entry): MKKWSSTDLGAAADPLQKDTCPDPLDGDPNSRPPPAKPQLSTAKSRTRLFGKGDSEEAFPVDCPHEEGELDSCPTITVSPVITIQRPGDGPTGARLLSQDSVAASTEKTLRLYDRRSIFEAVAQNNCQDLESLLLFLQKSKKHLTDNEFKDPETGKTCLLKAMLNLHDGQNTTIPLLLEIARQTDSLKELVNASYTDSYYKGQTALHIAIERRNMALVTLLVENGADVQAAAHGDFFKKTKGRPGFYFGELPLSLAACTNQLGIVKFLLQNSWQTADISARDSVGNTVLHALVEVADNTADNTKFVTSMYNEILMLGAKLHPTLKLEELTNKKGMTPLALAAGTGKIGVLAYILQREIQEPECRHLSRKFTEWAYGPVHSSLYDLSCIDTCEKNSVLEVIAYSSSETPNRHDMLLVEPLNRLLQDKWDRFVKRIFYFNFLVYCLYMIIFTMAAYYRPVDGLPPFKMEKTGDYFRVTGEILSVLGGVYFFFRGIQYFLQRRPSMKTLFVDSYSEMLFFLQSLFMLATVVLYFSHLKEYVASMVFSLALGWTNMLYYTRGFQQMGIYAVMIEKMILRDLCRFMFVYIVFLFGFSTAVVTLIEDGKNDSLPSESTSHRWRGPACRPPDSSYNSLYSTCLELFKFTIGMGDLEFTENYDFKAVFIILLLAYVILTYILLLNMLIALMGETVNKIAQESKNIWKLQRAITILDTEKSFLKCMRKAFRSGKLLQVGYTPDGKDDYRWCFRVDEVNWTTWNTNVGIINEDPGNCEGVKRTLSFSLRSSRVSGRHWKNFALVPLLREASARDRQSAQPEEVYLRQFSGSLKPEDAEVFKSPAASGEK
Transient receptor potential cation channel subfamily M member 8 (Homo sapiens), sequence (Q7Z2W7 whole entry, looked up): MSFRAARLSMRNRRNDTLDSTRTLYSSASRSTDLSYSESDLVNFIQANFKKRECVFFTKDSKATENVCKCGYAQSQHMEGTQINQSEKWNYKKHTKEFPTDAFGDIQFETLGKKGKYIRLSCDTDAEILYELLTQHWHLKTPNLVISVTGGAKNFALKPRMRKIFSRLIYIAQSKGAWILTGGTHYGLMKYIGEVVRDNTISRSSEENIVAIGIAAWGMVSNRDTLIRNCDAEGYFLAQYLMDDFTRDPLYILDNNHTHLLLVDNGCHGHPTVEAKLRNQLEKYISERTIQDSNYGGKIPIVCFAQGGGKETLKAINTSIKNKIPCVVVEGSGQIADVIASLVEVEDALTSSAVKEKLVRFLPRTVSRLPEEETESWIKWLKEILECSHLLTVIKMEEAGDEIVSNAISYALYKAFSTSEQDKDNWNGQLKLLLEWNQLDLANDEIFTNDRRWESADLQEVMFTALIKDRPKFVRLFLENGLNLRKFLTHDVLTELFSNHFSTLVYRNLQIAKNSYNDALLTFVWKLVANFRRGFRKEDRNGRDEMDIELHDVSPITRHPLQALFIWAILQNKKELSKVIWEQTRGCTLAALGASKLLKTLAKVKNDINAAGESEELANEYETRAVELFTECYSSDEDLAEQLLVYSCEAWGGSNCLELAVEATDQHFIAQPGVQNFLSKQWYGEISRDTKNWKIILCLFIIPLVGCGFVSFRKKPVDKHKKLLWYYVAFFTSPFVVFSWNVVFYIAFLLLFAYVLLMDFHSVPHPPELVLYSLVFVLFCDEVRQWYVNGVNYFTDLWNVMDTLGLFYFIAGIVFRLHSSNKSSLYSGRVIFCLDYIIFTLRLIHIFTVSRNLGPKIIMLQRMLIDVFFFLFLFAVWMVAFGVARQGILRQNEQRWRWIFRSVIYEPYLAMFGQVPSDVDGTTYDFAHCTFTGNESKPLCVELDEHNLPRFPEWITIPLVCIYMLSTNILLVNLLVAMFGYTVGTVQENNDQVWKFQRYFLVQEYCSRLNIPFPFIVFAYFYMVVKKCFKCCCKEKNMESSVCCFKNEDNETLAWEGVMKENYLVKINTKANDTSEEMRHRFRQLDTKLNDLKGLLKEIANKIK
T3 sequence (Q13586 23-685 partner limits assumed): as the sequence (Q13586 23-685 partner limits assumed) above
T3 sequence (Q96D31 whole entry): as the sequence (Q96D31 whole entry) above

| Compound | Activity (Jurkat [1]) | Activity [2] | Activity [3] | viability at 10 µM [6] | other results |
| --- | --- | --- | --- | --- | --- |
| CCOC(=O)c1cnn(-c2ccc(-n3cc(-c4ccc(C(=O)O)cc4)nn3)cc2)c1C(F)(F)F | 67.7% | 59.9% | 52.1% |  |  |
| CCOC(=O)c1cnn(-c2ccc(-c3cn(-c4cccc(C(=O)O)c4)nn3)cc2)c1C(F)(F)F | 36.3% | 56.7% | 30% |  |  |
| O=C(Nc1ccc(-n2nc(C(F)(F)F)cc2C(F)(F)F)cc1)c1ccncc1F |  |  | 10.3% | 70.3% | inhibition [4]: Active; inhibition [5]: Active; pIC50 [7]: 6.52 |
| CCOC(=O)c1cnn(-c2ccc(-n3cc(-c4cccc(N)c4)nn3)cc2)c1C(F)(F)F | 89.3% | 65.3% | 81.7% |  |  |
| CCOC(=O)c1cnn(-c2ccc(-n3cc(-c4cccc(C(=O)NO)c4)nn3)cc2)c1C(F)(F)F |  |  | 6.4% | 67.5% |  |
| CCOC(=O)c1cnn(-c2ccc(-c3cn(-c4ccc(C(=O)O)cc4)nn3)cc2)c1C(F)(F)F | 60.3% | 69.5% | 69.3% |  |  |
| COC(=O)c1cnn(-c2ccc(-n3cc(-c4cccc(C(=O)O)c4)nn3)cc2)c1C(F)(F)F |  |  | 7.9% | 69.2% | remaining at 0.5 h, 50 µM [8]: 6.5% |
| CCOC(=O)c1cnn(-c2ccc(-n3cc(-c4ccc(O)c(OC)c4)nn3)cc2)c1C(F)(F)F | 21.6% | 65% | 43.2% |  |  |
| CCOC(=O)c1cnn(-c2ccc(-c3cn(-c4cccc(N)c4)nn3)cc2)c1C(F)(F)F | 85.4% | 61.3% | 73.2% |  |  |
| CC(C)OC(=O)c1cnn(-c2ccc(-n3cc(-c4cccc(C(=O)O)c4)nn3)cc2)c1C(F)(F)F |  |  | 3.5% | 87.2% | Drug metabolism [9]: Metabolite_Notdetected; Drug metabolism [10]: Metabolite_Detected; inhibition [4]: inactive; inhibition [11]: inactive; inhibition [12]: inactive; inhibition [5]: inactive; remaining at 1 h, 50 µM [13]: 81.3%; remaining at 0.5 h, 50 µM [8]: 87.7%; Drug metabolism [14]: Metabolite_Detected; pIC50 [7]: 5.51 |
| CCOC(=O)c1cnn(-c2ccc(NC(=O)C(Cl)=C(Cl)Cl)cc2)c1C(F)(F)F | 6.1% | 40.7% | 8.9% | 28.6% | residual activity [15]: < 100%; inhibition [4]: inactive; inhibition [5]: inactive; remaining at 0.5 h, 50 µM [8]: 20.4%; pIC50 [16]: 6.52; residual activity [17]: < 100%; residual activity (Jurkat [18]): < 100% |
| CCOC(=O)c1cnn(-c2ccc(-c3cn(CCCC(=O)O)nn3)cc2)c1C(F)(F)F | 80.9% | 69.9% | 95.5% |  |  |
| O=C(O)c1cccc(-c2cn(-c3ccc(-n4nc(C(F)(F)F)cc4C(F)(F)F)cc3)nn2)c1 | 61.7% | 61.3% | 53% |  |  |
| CCOC(=O)c1cnn(-c2ccc(-c3cn(-c4ccc(Cl)cc4)nn3)cc2)c1C(F)(F)F | 197% | 153% | 142% |  | Activity (Jurkat [19]): Active; inhibition [4]: inactive; Activity (Jurkat [20]): Active; Activity (Jurkat [21]): Active; inhibition [11]: inactive; inhibition [12]: inactive; inhibition [5]: inactive; Activity [22]: Active; Activity [23]: inactive; Activity [24]: inactive; Activity (Homo sapiens): Active; Activity [25]: inactive; Activity (Jurkat [26]): inactive; Activity [27]: Active; Activity [28]: Active; Activity [29]: Active; Activity [30]: Active; Activity [31]: Active; Activity [32]: Active |
| CCOC(=O)c1cnn(-c2ccc(NC(=O)c3cccc(C(=O)O)c3)cc2)c1C(F)(F)F |  |  | 63.5% | 65.9% |  |
| O=C(O)c1cccc(-c2cn(-c3ccc(-n4ncc(C(=O)OCc5ccccc5)c4C(F)(F)F)cc3)nn2)c1 |  |  | 10.5% | 82.2% |  |
| CCOC(=O)c1cnn(-c2ccc(-c3cn(-c4ccncc4F)nn3)cc2)c1C(F)(F)F | 67.1% | 62.3% | 81.4% |  |  |
